Reference: ChEMBL document CHEMBL5705889, “Novel mutant-selective EGFR kinase inhibitors against EGFR T790M” (Nature, 2009)
Calls of active or inactive are those of the source. No cut-off for these calls is given here.

How the values were obtained:
[1] = AUC(0 to infinity) in mouse at 1 mg/kg, iv administered as single dose; type: ADME, organism-based; conditions: in vivo
BaF3 [2] = experiment: cells; type: functional, cell-based; conditions: Mus musculus, BaF3, 72 h
Mus musculus [3] = experiment: In vivo antitumor activity in transgenic mouse harboring EGFR Del19/T790M mutant assessed as tumor regression at 25 mg/kg, administered via gavage for 2 weeks; type: functional, organism-based
In short: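 Inducible bitransgenic mice carrying EGFR T790M/L858R or exon19 deletion-T790M were dosed by daily gavage at 25mg/kg. The vehicle was 10% 1-methyl-2-pyrrolidinone:90% PEG-300, and the control group received vehicle alone. Tumor response was followed by MRI scanning.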

BaF3 [4] = experiment: cells; type: functional, cell-based; conditions: Mus musculus, BaF3, 72 h; remark: listed apart in the source
[5] = MRT in mouse at 1 mg/kg, iv administered as single dose; type: ADME, organism-based; conditions: in vivo
[6] = Drug concentration in mouse plasma at 10 mg/kg, po administered as single dose and measured after 8 hrs; type: ADME, organism-based
[7] = Toxicity in mouse harboring EGFR del E746_A750/T790M mutant assessed as effect on body weight at 25 mg/kg administered via gavage for 2 weeks; type: organism-based; conditions: in vivo, po, 336 h
In short: (§1)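 Inducible bitransgenic tumor mice gavaged daily, 25 mg/kg, vehicle NMP (10% 1-methyl-2-pyrrolidinone, 90% PEG-300), compared against vehicle-treated mice; weight, serum creatine and total white blood cell count monitored during the study.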

[8] = molecular target: Epidermal growth factor receptor (Homo sapiens, UniProt P00533); experiment: Inhibition of EGFR phosphorylation in human PC9 Gefitinib-resistant (GR) cells at 0.01 to 1 uM incubated for 16 hrs by immunoblot analysis; type: cell-based; conditions: PC9 Gefitinib-resistant (GR) cell, dose 0.01-1 µM
Mus musculus [9] = experiment: Invivo antitumor activity in transgenic mouse harboring EGFR del19/T790M mutant assessed as increase in fibrosis at 25 mg/kg administered via gavage for 2 weeks by H&E staining based analysis; type: functional, organism-based
In short: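 EGFR-TL (L858R/T790M) or exon19 deletion-T790M (TD) inducible bitransgenic mice dosed by oral gavage daily at 25 mg/kg; vehicle 10% 1-methyl-2-pyrrolidinone:90% PEG-300. Tumors followed by MRI; lung histology by standard protocols.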

[10] = Clearance in mouse at 1 mg/kg, iv administered as single dose; type: ADME, organism-based; conditions: in vivo
[11] = Cmax in mouse at 10 mg/kg, po administered as single dose; type: ADME, organism-based; conditions: in vivo
BaF3 [12] = experiment: cells; type: functional, cell-based; conditions: Mus musculus, BaF3, 72 h; remark: listed apart in the source
[13] = C0 in mouse at 1 mg/kg, iv administered as single dose; type: ADME, organism-based; conditions: in vivo
BaF3 [14] = experiment: cells; type: functional, cell-based; conditions: Mus musculus, BaF3, 72 h; remark: listed apart in the source
[15] = molecular target: NUAK family SNF1-like kinase 1 (Homo sapiens, UniProt O60285); experiment: Binding affinity to ARK5 (unknown origin) assessed as dissociation constant
Mus musculus [16] = experiment: In vivo inhibition of ERK1/2 phosphorylation in transgenic mouse harboring EGFR del E746_A750/T790M mutant at 2.5 to 25 mg/kg administered as two doses separated by 16 hours by immunoblot analysis; type: functional, organism-based; conditions: dose 2.5-25 mg/kg
In short: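 Transgenic mice gavaged with compound in 10% 1-methyl-2-pyrrolidinone:90% PEG-300 vehicle; phosphorylation assessed in tissue by immunoblotting per standard protocols.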

NCI-H3255 = experiment: Antiproliferative activity against human NCI-H3255 cells harboring EGFR L858R mutant assessed as inhibition of cell growth incubated for 72 hrs by MTS assay; type: functional, cell-based; conditions: NCI-H3255, 72 h
Mus musculus [17] = experiment: In vivo inhibition of AKT phosphorylation in transgenic mouse harboring EGFR del E746_A750/T790M mutant at 2.5 to 25 mg/kg administered as two doses separated by 16 hours by immunoblot analysis; type: functional, organism-based; conditions: dose 2.5-25 mg/kg
[18] = molecular target: Mitogen-activated protein kinase; ERK1/ERK2 (Homo sapiens) (UniProt P27361+P28482); experiment: Inhibition of ERK1/2 phosphorylation in human NCI-H1975 cells at 0.01 to 1.0 uM incubated for 16 hrs by immunoblot analysis; type: cell-based; conditions: dose 0.01-1 µM
BaF3 [19] = experiment: cells; type: functional, cell-based; conditions: Mus musculus, BaF3, 72 h; remark: listed apart in the source
[20] = Drug concentration in mouse plasma at 10 mg/kg, po administered as single dose and measured after 1 hrs; type: ADME, organism-based
[21] = Toxicity in mouse harboring EGFR del E746_A750/T790M mutant assessed as effect on serum creatine level at 25 mg/kg administered via gavage for 2 weeks; type: organism-based; conditions: in vivo, po, 336 h; in short: as §1
cells = type: functional, cell-based; conditions: Homo sapiens, NCI-H1819, 72 h

Sequence of NUAK family SNF1-like kinase 1 (O60285 whole entry): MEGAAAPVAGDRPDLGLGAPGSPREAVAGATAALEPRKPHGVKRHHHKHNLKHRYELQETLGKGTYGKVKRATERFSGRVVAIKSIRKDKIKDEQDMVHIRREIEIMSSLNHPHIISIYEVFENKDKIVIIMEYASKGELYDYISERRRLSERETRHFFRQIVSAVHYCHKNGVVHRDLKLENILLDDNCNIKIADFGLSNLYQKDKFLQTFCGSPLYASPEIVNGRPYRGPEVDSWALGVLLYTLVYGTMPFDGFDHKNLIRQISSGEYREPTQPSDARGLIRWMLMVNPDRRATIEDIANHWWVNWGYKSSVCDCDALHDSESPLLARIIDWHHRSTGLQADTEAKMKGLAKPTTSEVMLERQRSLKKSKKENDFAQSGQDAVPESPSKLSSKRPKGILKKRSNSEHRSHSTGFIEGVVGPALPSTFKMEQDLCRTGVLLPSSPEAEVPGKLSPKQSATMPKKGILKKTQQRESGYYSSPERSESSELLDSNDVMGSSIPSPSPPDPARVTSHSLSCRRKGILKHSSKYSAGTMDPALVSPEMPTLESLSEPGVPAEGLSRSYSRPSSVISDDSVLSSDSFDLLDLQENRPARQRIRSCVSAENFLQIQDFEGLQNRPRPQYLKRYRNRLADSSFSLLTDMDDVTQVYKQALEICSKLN
Sequence of Mitogen-activated protein kinase; ERK1/ERK2 (Homo sapiens) (P27361 whole entry, looked up): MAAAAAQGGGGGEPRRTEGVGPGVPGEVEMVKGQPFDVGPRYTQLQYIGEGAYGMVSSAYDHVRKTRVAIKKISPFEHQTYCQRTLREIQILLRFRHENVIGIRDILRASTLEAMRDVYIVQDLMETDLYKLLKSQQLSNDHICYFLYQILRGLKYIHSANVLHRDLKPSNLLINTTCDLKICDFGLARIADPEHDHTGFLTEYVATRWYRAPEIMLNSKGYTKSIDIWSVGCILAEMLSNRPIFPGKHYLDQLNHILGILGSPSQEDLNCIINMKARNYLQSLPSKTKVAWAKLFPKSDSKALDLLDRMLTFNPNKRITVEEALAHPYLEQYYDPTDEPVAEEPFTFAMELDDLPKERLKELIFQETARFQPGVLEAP
Sequence of Mitogen-activated protein kinase; ERK1/ERK2 (Homo sapiens) (P28482 whole entry, looked up): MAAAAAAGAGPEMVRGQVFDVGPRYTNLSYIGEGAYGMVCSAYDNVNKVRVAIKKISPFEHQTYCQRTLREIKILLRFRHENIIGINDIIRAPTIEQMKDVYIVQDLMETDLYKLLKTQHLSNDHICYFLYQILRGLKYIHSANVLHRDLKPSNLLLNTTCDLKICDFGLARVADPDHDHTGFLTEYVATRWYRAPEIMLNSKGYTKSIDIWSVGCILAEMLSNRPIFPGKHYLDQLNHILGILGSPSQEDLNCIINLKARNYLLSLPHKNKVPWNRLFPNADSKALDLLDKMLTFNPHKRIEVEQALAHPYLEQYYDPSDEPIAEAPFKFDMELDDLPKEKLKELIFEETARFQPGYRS
Sequence of Epidermal growth factor receptor (P00533 whole entry): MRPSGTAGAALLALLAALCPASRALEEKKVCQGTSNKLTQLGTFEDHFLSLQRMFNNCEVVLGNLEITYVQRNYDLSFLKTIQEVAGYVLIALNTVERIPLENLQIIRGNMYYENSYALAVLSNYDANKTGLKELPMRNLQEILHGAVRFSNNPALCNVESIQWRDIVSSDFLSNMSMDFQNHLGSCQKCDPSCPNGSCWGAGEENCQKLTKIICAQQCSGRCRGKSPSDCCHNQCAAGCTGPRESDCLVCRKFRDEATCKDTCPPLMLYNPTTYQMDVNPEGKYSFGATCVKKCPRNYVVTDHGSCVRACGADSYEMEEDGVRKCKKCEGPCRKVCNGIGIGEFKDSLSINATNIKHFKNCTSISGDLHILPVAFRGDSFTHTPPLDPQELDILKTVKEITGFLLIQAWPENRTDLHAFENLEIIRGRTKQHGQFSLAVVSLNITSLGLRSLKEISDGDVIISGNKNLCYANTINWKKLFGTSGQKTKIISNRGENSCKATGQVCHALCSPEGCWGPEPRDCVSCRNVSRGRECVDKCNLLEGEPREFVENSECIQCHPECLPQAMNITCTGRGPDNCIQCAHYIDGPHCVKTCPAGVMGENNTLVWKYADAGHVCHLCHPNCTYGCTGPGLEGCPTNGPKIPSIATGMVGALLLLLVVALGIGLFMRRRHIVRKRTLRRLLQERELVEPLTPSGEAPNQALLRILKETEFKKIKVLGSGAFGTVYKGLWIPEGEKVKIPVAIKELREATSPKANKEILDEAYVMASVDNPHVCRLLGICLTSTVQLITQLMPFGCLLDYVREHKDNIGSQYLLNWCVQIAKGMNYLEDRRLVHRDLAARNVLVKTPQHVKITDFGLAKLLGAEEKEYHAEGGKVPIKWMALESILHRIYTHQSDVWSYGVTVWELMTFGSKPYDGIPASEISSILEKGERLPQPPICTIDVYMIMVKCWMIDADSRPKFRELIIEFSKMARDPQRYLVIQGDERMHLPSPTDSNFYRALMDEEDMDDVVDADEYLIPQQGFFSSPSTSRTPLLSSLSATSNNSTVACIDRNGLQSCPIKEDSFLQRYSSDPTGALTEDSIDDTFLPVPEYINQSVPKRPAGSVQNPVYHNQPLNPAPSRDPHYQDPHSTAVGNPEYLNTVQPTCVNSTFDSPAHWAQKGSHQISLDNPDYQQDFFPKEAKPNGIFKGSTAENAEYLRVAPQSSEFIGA

AUC(0-inf) [1]: 976 ng·h/mL | IC50 (BaF3 [2]): 3 nM | IC50 (BaF3 [4]): 35 nM | MRT [5]: 1.51 h | concentration at 8 h [6]: 59.2 ng/mL | inhibition [8]: Active | clearance [10]: 17.1 mL/min/kg | Cmax [11]: 429 ng/mL | IC50 (BaF3 [12]): 157 nM | C0 [13]: 1480 ng/mL | IC50 (BaF3 [14]): 1860 nM | Kd [15]: 91 nM | IC50 (NCI-H3255): 89 nM | inhibition [18]: Active | IC50 (BaF3 [19]): 2 nM | concentration at 1 h [20]: 340 ng/mL | IC50 (cells): 924 nM
Compound: C=CC(=O)Nc1cccc(Oc2nc(Nc3ccc(N4CCN(C)CC4)cc3OC)ncc2Cl)c1
Activity (Mus musculus [3]): Active | Activity [7]: Non-Toxic | Activity (Mus musculus [9]): Active | inhibition (Mus musculus [16]): Active | inhibition (Mus musculus [17]): Active | Activity [21]: Non-Toxic
